Source: ChEMBL document CHEMBL4406801, “Novel Human Aminopeptidase N Inhibitors: Discovery and Optimization of Subsite Binding Interactions” (J Med Chem, 2019)
Converted amounts (≈) assume the structure as drawn. The source made the active and inactive calls. The calls are words filed in the database; no cut-off is given here.

Legend:
[1] = Solubility of the compound in methanol; type: physicochemical
Aminopeptidase N [2] = biological target: T1, Aminopeptidase N (Homo sapiens, UniProt P15144); assay: Inhibition of soluble human APN ectodomain stably expressed in HEK293 GnTI(-) cells using H-Leu-NHMec as substrate preincubated for 10 mins followed by substrate addition and measured for 1 hr by spectrofluorimetric method; details: read-out: Ki(app)
T1 sequence (P15144 whole entry, the tested form may be a part): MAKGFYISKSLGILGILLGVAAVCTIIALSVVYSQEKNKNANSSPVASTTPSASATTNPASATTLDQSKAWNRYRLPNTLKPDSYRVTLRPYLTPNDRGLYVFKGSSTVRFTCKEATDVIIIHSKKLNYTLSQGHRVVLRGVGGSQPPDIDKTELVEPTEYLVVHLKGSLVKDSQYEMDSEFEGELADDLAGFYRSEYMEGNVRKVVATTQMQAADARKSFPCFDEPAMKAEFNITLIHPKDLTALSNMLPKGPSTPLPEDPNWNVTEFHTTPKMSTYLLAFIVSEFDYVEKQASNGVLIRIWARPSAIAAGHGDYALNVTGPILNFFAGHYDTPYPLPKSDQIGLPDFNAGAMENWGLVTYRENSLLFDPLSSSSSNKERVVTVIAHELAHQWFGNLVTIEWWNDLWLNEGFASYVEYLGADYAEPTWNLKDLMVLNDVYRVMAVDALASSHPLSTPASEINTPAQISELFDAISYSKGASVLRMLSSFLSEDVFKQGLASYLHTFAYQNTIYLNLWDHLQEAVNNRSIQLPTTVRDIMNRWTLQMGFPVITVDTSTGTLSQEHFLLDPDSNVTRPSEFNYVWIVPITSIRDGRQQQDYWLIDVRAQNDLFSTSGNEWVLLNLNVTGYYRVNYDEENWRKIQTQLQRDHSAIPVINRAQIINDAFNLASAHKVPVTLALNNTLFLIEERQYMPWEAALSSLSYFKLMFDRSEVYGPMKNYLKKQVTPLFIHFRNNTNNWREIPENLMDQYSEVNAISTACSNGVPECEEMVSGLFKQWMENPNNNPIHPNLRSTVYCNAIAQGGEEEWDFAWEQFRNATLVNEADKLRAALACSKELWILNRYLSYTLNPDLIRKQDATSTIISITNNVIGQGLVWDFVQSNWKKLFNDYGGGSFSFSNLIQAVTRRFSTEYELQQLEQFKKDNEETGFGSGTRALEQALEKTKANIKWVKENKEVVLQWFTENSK

Aminopeptidase N [3] = biological target: T1, Aminopeptidase N; assay: Potency index, ratio of bestatin Ki(app) to test compound Ki(app) for soluble human APN ectodomain stably expressed in HEK293 GnTI(-) cells; type: cell-based
[4] = biological target: 72 kDa type IV collagenase (Homo sapiens, UniProt P08253); assay: Inhibition of MMP2 (unknown origin) using QF-24 as substrate preincubated for 1 hr followed by substrate addition and measured at 1 min interval for 1 hr by fluorescence assay
Sequence of 72 kDa type IV collagenase (P08253 whole entry): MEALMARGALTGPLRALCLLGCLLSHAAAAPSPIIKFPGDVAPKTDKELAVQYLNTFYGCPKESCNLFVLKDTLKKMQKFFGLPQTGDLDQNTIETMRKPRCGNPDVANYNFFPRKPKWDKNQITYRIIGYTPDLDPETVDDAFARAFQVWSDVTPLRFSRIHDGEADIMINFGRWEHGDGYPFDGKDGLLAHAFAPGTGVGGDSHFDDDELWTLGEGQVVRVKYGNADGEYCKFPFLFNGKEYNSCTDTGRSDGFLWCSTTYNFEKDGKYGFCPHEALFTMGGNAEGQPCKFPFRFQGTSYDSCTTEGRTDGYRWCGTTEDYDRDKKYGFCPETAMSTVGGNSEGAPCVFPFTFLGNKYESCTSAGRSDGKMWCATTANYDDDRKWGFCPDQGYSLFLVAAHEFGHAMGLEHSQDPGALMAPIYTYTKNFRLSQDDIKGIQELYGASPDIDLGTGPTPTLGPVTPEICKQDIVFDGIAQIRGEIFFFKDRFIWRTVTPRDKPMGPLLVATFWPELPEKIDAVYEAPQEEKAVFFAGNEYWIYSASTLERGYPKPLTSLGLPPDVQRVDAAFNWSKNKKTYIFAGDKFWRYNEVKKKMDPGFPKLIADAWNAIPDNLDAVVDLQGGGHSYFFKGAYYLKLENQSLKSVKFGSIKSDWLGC

[5] = biological target: Matrix metalloproteinase-9 (Homo sapiens, UniProt P14780); assay: Inhibition of MMP9 (unknown origin) using QF-24 as substrate preincubated for 1 hr followed by substrate addition and measured at 1 min interval for 1 hr by fluorescence assay
Sequence of Matrix metalloproteinase-9 (P14780 whole entry): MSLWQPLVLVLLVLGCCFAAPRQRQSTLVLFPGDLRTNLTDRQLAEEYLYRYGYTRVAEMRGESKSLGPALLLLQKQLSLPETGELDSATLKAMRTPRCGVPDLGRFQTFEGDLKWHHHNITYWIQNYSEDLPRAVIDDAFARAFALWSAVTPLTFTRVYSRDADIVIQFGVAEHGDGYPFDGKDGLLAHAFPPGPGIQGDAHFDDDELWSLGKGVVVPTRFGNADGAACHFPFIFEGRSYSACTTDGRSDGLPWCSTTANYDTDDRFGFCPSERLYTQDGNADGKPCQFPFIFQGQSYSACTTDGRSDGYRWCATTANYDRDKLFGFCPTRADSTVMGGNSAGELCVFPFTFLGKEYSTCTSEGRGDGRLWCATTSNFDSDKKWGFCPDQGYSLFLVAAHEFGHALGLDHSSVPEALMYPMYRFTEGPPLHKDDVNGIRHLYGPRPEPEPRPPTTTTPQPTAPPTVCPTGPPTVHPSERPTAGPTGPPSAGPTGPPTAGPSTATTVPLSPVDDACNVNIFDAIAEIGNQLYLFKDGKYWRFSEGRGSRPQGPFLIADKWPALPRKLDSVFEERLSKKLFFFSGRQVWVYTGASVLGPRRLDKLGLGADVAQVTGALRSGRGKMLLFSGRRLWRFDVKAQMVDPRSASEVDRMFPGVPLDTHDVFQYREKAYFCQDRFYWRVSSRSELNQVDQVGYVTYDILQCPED

[6] = biological target: Neutrophil collagenase (Homo sapiens) (UniProt P22894); assay: Inhibition of MMP8 (unknown origin) using QF-24 as substrate preincubated for 1 hr followed by substrate addition and measured at 1 min interval for 1 hr by fluorescence assay
Sequence of Neutrophil collagenase (Homo sapiens) (P22894 101-467 limits assumed): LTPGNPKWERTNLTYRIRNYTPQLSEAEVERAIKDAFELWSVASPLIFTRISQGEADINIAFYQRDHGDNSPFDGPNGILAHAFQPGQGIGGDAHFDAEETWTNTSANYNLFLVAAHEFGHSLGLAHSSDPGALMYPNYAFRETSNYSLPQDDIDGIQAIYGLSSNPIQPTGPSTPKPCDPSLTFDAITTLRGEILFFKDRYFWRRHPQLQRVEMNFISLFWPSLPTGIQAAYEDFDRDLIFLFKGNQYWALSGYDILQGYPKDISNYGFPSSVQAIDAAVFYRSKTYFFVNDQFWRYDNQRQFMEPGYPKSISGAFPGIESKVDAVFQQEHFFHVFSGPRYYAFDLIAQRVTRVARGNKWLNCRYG

[7] = biological target: T2, Matrilysin (Homo sapiens) (UniProt P09237); assay: Inhibition of MMP7 (unknown origin) using QF-24 as substrate preincubated for 1 hr followed by substrate addition and measured at 1 min interval for 1 hr by fluorescence assay
T2 sequence (whole entry): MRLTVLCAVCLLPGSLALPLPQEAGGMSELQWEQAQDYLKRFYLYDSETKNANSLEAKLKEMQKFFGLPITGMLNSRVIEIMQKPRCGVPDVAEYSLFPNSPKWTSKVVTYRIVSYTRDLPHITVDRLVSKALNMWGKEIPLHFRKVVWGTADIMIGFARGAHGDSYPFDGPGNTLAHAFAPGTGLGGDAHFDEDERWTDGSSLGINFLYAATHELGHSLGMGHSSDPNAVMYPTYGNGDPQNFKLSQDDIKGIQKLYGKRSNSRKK

[8] = Cytotoxicity against human AD293 cells measured after 72 hrs by celltitre-blue assay; type: cell-based
[9] = Kinetic solubility of the compound in 0.01 M HCl at pH 2 after 30 mins by nephelometry; type: physicochemical; details: read-out: Kinetic_solubility
How it was run: (§1)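 Kinetic solubility read by nephelometry under pH 2 (stomach-like) and pH 6.5 (upper fasted small intestine-like) conditions.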

[10] = Kinetic solubility of the compound in phosphate buffer at pH 6.5 after 30 mins by nephelometry; type: physicochemical; details: read-out: Kinetic_solubility; how it was run: as §1
[11] = Partition coefficient, log D of compound at pH 7.4 by HPLC analysis; type: physicochemical; details: octanol/water
How it was run: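 LogD at pH 7.4 estimated by a chromatographic method.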

[12] = Half life in mouse liver microsomes at 1 uM in presence of NADPH; type: ADME, Microsome
[13] = Half life in human liver microsomes at 1 uM in presence of NADPH; type: ADME, Microsome
[14] = Intrinsic clearance in mouse liver microsomes assessed per mg protein at 1 uM in presence of NADPH; type: ADME, Microsome; details: read-out: CLH
[15] = Intrinsic clearance in human liver microsomes assessed per mg protein at 1 uM in presence of NADPH; type: ADME, Microsome; details: read-out: CLH
[16] = Half life in Swiss mouse plasma at 1000 ng/ml by LC-MS analysis; type: ADME, cell-free
[17] = Half life in human plasma at 1000 ng/ml by LC-MS analysis; type: ADME, cell-free
[18] = Inhibition of Plasmodium falciparum M1 aminopeptidase; details: read-out: Ki(app)
Aminopeptidase N [19] = biological target: T1, Aminopeptidase N; assay: Potency index, ratio of tosedostat Ki(app) to test compound Ki(app) for soluble human APN ectodomain stably expressed in HEK293 GnTI(-) cells; type: cell-based

SMILES: O=C(Cc1ccc(F)c(O)c1)NC(C(=O)NO)c1ccc(-c2cc(F)c(F)c(F)c2)cc1 (stereo not drawn)
- solubility [1]: Insoluble

SMILES: COC(=O)C(NC(=O)CC(=O)O)c1ccc(-c2cc(F)c(F)c(F)c2)cc1 (stereo not drawn)
- solubility [1]: Insoluble

SMILES: O=C(NC(C(=O)NO)c1ccc(-c2cc(F)c(F)c(F)c2)cc1)c1ccc(O)c(O)c1 (stereo not drawn)
- solubility [1]: Insoluble

SMILES: O=C(Cc1ccc(O)c(O)c1)NC(C(=O)NO)c1ccc(-c2cc(F)c(F)c(F)c2)cc1 (stereo not drawn)
- solubility [1]: Insoluble

SMILES: CS(=O)(=O)Nc1ccc(C(=O)NC(C(=O)NO)c2ccc(-c3cc(F)c(F)c(F)c3)cc2)cc1 (stereo not drawn)
- Ki (Aminopeptidase N [2]): 0.0045 µM
- Ratio Ki(app) (Aminopeptidase N [3]): 527
- IC50 [4]: 1.3 µM
- IC50 [5]: > 100 µM
- inhibition [6]: inactive
- inhibition [7]: inactive
- CC50 at 72 h [8]: 41 µM
- solubility kinetic at 0.5 h [9]: 12.5 to 25 µg/mL (≈ 25.3 to 50.7 µM)
- solubility kinetic at 0.5 h [10]: 12.5 to 25 µg/mL (≈ 25.3 to 50.7 µM)
- logD [11]: 2.8
- half-life at 1 µM [12]: > 4.17 h
- half-life at 1 µM [13]: > 4.17 h
- microsomal CLint at 1 µM [14]: < 7 µL/min/mg
- microsomal CLint at 1 µM [15]: < 7 µL/min/mg
- half-life at 1000 ng/ml [16]: > 17 h
- half-life at 1000 ng/ml [17]: > 17 h

SMILES: O=C(Cc1ccc(O)c(F)c1)NC(C(=O)NO)c1ccc(-c2cc(F)c(F)c(F)c2)cc1 (stereo not drawn)
- solubility [1]: Insoluble

SMILES: O=C(Cc1ccc(O)cc1)NC(C(=O)NO)c1ccc(-c2cc(F)c(F)c(F)c2)cc1 (stereo not drawn)
- solubility [1]: Insoluble

SMILES: CC(C)(C)C(=O)NC(C(=O)NO)c1ccc(-c2cc(F)c(F)c(F)c2)cc1 (stereo not drawn)
- Ki (Aminopeptidase N [2]): 0.118 µM
- Ki [18]: 0.331 µM
- Ratio Ki(app) (Aminopeptidase N [3]): 10 to 20
- Ratio Ki(app) (Aminopeptidase N [19]): 10 to 20
- inhibition [6]: inactive
- inhibition [7]: inactive

SMILES: CNC(=O)[C@@H](NC(=O)[C@H](CC(C)C)[C@H](O)C(=O)NO)C(C)(C)C
- inhibition [6]: Active
- inhibition [7]: Active

SMILES: NS(=O)(=O)Nc1ccc(C(=O)NC(C(=O)NO)c2ccc(-c3cc(F)c(F)c(F)c3)cc2)cc1 (stereo not drawn)
- Ki (Aminopeptidase N [2]): 0.0082 µM
- IC50 [4]: 2.1 µM
- IC50 [5]: > 100 µM
- inhibition [6]: inactive
- inhibition [7]: inactive
- CC50 at 72 h [8]: 149 µM
- solubility kinetic at 0.5 h [9]: 6.3 to 12.5 µg/mL (≈ 12.7 to 25.3 µM)
- solubility kinetic at 0.5 h [10]: 12.5 to 25 µg/mL (≈ 25.3 to 50.6 µM)
- logD [11]: 2.6
- half-life at 1 µM [12]: > 4.17 h
- half-life at 1 µM [13]: > 4.17 h
- microsomal CLint at 1 µM [14]: < 7 µL/min/mg
- microsomal CLint at 1 µM [15]: < 7 µL/min/mg
- half-life at 1000 ng/ml [16]: > 17 h
- half-life at 1000 ng/ml [17]: > 17 h

SMILES: CC(C)C[C@H](NC(=O)[C@@H](O)[C@H](N)Cc1ccccc1)C(=O)O [UBENIMEX]
- Ki [18]: 1.53 µM

SMILES: CC(C)C[C@@H](C(=O)N[C@H](C(=O)OC1CCCC1)c1ccccc1)[C@H](O)C(=O)NO [TOSEDOSTAT]
- Ki (Aminopeptidase N [2]): 1.18 µM
- Ki [18]: 6.15 µM
- IC50 [4]: 0.19 µM
- IC50 [5]: 1.5 µM
- inhibition [6]: Active
- inhibition [7]: Active

SMILES: O=C(NO)C(NCc1ccc(F)c(O)c1)c1ccc(-c2cc(F)c(F)c(F)c2)cc1 (stereo not drawn)
- Ki (Aminopeptidase N [2]): > 1000 µM
